Test results reported in ChEMBL document CHEMBL4706643 (J Med Chem, 2021).
Calls of active or inactive are those of the source. No cut-off for these calls is given here.

How the values were obtained:
Hepatitis B virus = experiment: Antiviral activity against HBV infected in human HepG2-NTCP cells assessed as reduction in HBeAg secretion cells inoculated with virus for 4 hrs at room temperature and 37 degree C for 24 hrs followed inoculum changed with PMM medium for every 2 days until day 5 post infection by ELISA; assay type: functional, organism-based
[1] = AUC (0 to infinity) in C57BL/6 mouse at 10 mg/kg, ip; assay type: ADME, organism-based; design: time infinity, route intraperitoneal, dose 10 mg/kg; details: in vivo
Method in brief: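 Male C57BL/6 mice, n = 3, dosed IV at 5 mg/kg, IP at 10 mg/kg or by oral gavage (PO) at 10 mg/kg. All doses formulated in DMSO:cremophor:0.9% NaCl = 5:5:90. AUC from time zero to infinity (h*ng/mL) was derived from plasma drug levels and is reported as the mean of the males.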

[2] = Half life in C57BL/6 mouse plasma at 5 mg/kg, iv; assay type: ADME, organism-based
Method in brief: (§1)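 Male C57BL/6 mice (n = 3), single dose IV 5 mg/kg, IP 10 mg/kg or PO 10 mg/kg in DMSO:cremophor:0.9% NaCl 5:5:90; plasma parameters reported as means.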

[3] = Half life in C57BL/6 mouse at 10 mg/kg, ip; assay type: ADME, organism-based; details: in vivo; method in brief: as §1
[4] = Tmax in C57BL/6 mouse at 10 mg/kg, ip; assay type: ADME, organism-based; details: in vivo; method in brief: as §1
[5] = Tmax in C57BL/6 mouse at 10 mg/kg, po; assay type: ADME, organism-based; details: in vivo; method in brief: as §1
[6] = Bioavailability in C57BL/6 mouse at 10 mg/kg, ip; assay type: ADME, organism-based; details: in vivo; method in brief: as §1
Hepatitis delta virus = experiment: Antiviral activity against HDV infected in C57B/L transgenic mouse harbouring human NTCP assessed as decrease in viral RNA levels in liver at 40 mg/kg, ip administered for 2 consecutive days followed by HDV challenge at day 2 and measured at day 8 post infection by qPCR analysis; assay type: functional, organism-based; details: time 8.0 day
Method in brief: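 Neonatal hNTCP-transgenic C57B/L mice received 40 mg/kg i.p. before HDV inoculation, either once or on two consecutive days (n = 4 per group; vehicle group n = 5). HDV was given at 5 × 10⁹ Geq i.p. on day 9 after birth, and mice were sacrificed on day 15. Liver RNA was assayed by RT-qPCR on cDNA from 20 ng RNA, with NTCP mRNA also measured. Group medians are shown.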

[7] = target: T1, Hepatic sodium/bile acid cotransporter (Homo sapiens, UniProt Q14973); experiment: Inhibition of Myr95F binding to human NTCP expressed in HepG2 cells assessed as decrease in cell membrane staining at 1 uM incubated for 2 hrs by fluorescence staining based analysis; details: hepg2, 2 h
T1 sequence (Q14973 whole entry): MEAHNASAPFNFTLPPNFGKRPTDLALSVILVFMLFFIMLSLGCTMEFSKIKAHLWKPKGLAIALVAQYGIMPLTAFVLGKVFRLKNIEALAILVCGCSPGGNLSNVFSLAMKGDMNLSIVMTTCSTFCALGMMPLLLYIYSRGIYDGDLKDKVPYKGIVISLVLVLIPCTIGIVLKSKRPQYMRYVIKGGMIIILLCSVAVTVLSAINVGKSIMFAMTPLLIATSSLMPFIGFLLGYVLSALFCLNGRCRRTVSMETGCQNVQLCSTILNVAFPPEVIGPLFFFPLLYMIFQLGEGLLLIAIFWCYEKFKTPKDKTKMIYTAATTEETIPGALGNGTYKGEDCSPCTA
Method in brief: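 HepG2-NTCP cells stained with fluorescent Myr59F pre-S1 peptide in presence of DMSO, compound (1 μM) or Myr47 (200 nM); membrane staining intensity quantified.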

[8] = target: T1, Hepatic sodium/bile acid cotransporter; experiment: Inhibition of human NTCP-mediated [3H]-TCA uptake expressed in human HepG2 cells at 2 uM incubated for 2 hrs followed by substrate addition and measured for 10 mins by microbeta liquid scintillation counter analysis; assay type: cell-based; details: hepg2, 2.167 h, time 130 min
Method in brief: (§2)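 HepG2 cells expressing NTCP (human, mouse, monkey or tree shrew) seeded 4–6 h, PMM 20–24 h; compound 2 h, then Na+ Ringer's buffer with 2 μM 3H-TCA, 37 °C 10 min; PBS washes, lysis in 1% Triton X-100, scintillation counting. Single-concentration lines at 2 μM.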

[9] = target: T2, Hepatic sodium/bile acid cotransporter (Mus musculus, UniProt O08705); experiment: Inhibition of mouse NTCP-mediated [3H]-TCA uptake expressed in human HepG2 cells at 2 uM incubated for 2 hrs followed by substrate addition and measured for 10 mins by microbeta liquid scintillation counter analysis; assay type: cell-based; details: hepg2, 2.167 h, time 130 min; method in brief: as §2
T2 sequence (O08705 whole entry): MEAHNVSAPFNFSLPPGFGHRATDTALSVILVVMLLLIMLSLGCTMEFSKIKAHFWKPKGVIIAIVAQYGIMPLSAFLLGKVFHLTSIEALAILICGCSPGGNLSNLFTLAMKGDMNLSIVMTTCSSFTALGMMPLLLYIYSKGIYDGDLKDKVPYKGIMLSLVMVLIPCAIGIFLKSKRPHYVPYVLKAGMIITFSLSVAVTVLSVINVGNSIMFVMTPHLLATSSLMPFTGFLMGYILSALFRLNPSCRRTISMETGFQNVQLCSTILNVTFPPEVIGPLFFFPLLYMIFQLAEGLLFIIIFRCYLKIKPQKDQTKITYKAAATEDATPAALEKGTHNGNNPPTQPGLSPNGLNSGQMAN

HepG2 = experiment: Inhibition of tree shrew NTCP-mediated [3H]-TCA uptake expressed in human HepG2 cells at 2 uM incubated for 2 hrs followed by substrate addition and measured for 10 mins by microbeta liquid scintillation counter analysis; assay type: cell-based; details: Scandentia; method in brief: as §2
[10] = target: T3, Solute carrier organic anion transporter family member 1B1 (Homo sapiens, UniProt Q9Y6L6); experiment: Inhibition of OATP1B1 (unknown origin) mediated [3H]-estrone sulfate uptake expressed in human HepG2 cells; assay type: cell-based
T3 sequence (Q9Y6L6 whole entry): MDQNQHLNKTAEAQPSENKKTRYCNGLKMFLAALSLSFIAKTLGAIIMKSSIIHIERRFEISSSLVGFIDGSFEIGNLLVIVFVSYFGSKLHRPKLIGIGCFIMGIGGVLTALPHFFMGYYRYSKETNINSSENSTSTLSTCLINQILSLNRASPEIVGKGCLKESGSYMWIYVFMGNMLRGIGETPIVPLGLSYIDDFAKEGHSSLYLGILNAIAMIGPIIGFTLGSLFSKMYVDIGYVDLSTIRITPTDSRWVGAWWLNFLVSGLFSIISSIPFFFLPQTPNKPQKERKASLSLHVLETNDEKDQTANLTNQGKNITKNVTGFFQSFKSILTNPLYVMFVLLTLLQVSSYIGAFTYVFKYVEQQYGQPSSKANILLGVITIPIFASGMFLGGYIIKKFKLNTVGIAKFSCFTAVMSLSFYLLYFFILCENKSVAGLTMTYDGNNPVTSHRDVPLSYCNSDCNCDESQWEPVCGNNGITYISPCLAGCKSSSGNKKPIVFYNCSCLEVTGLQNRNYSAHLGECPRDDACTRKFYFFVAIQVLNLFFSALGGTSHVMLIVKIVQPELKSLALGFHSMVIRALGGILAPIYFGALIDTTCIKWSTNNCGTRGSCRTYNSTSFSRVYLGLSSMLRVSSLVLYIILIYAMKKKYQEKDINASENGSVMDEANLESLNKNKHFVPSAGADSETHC

Question: For `CC[C@@H]1NC(=O)[C@H]([C@@H]2O[C@@H](Sc3cccc(OCc4ccccc4)c3)C[C@H]2C)N(C)C(=O)[C@H](C(C)C)N(C)C(=O)[C@H](CC(C)C)N(C)C(=O)[C@H](CC(C)C)N(C)C(=O)[C@@H](C)NC(=O)[C@H](C)NC(=O)[C@H](CC(C)C)N(C)C(=O)[C@H](C(C)C)NC(=O)[C@H](CC(C)C)N(C)C(=O)CN(C)C1=O`, which IC50 (Hepatitis B virus) is on record?
Answer: The IC50 was 110 nM.

Question: And the AUC(0-inf) [1]?
Answer: The AUC(0-inf) was 87400 ng·h/mL.

Question: What about the half-life [2] of the same molecule?
Answer: The half-life was 6.03 h.

Question: And the half-life [3]?
Answer: Its half-life is 5.68 h.

Question: And the Tmax [4]?
Answer: The Tmax was 2 h.

Question: What about the Tmax [5] of the same molecule?
Answer: The Tmax was 1 h.

Question: And the bioavailability [6]?
Answer: The bioavailability was 110%.

Question: What about the Activity (Hepatitis delta virus) of the same molecule?
Answer: Its Activity is “Active”.

Question: And the “inhibition (INH)” value [7]?
Answer: The value was “Active”.

Question: And the “inhibition (INH)” value [8]?
Answer: The value was “Active”.

Question: What about the “inhibition (INH)” value [9] of the same molecule?
Answer: The value was “Active”.

Question: What about the inhibition (HepG2) of the same molecule?
Answer: Its inhibition is “Active”.

Question: What about the IC50 [10] of the same molecule?
Answer: Its IC50 is 2270 nM.
